The source made the active and inactive calls. No cut-off for these calls is given here.
Key:
[1] = molecular target: Cruzipain (Trypanosoma cruzi) (UniProt P25779); assay: Ratio of kinact to Ki for Trypanosoma cruzi cruzain
[2] = test system: Trypanosoma cruzi; assay: Antitrypanosomal activity against Trypanosoma cruzi Y strain infected in BESM cells assessed as reduction of parasite number after 72 hrs; assay type: functional, organism-based
Outline: (§1)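 BESM cells in RPMI-1640 with 5% heat-inactivated FCS (37 °C, 5% CO2) infected with Y-strain trypomastigotes, then given fresh medium with inhibitor at 0, 0.3, 1, 3 and 10 μM for 72 h. Fixed in 4% paraformaldehyde and stained with DAPI (0.1 μg/mL), then imaged. Nuclei were sorted by size: host >150 μm², parasite 2-4 μm². The parasite/host nuclei ratio gave the IC50, and the loss of host nuclei gave cytotoxicity. Duplicate or triplicate runs averaged.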

[3] = Cytotoxicity against BEMS cells; assay type: cell-based; details: Bos taurus; outline: as §1
[4] = molecular target: Cruzipain (Trypanosoma cruzi) (UniProt P25779); assay: (§2) Inhibition of Trypanosoma cruzi cruzain
[5] = molecular target: Cruzipain (Trypanosoma cruzi, UniProt P25779); assay: as §2
[6] = test system: Trypanosoma cruzi; assay: Antitrypanosomal activity against Trypanosoma cruzi trypomastigotes infected in C3H mouse assessed as infection in spleen at 20 mg/kg, ip bid for 27 days; assay type: functional, organism-based; design: dose 20 mg/kg
Outline: (§3)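 Female C3H mice (mean 22 g) infected ip with 1.2 × 10⁶ tissue-culture trypomastigotes. From 24 h post-infection, treated (n=5) with 20 mg/kg ip b.i.d. for 27 days in 70% DMSO:30% water, prepared daily; untreated controls n=3. Mice were sacrificed at day 77 post-infection for symptom scoring and histopathology of heart, skeletal muscle, liver, spleen and colon.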

[7] = test system: Trypanosoma cruzi; assay: Antitrypanosomal activity against Trypanosoma cruzi trypomastigotes infected in C3H mouse assessed as infection in liver at 20 mg/kg, ip bid for 27 days; assay type: functional, organism-based; design: dose 20 mg/kg; outline: as §3
[8] = test system: Trypanosoma cruzi; assay: Antitrypanosomal activity against Trypanosoma cruzi trypomastigotes infected mouse model assessed as chagas disease symptoms at 20 mg/kg, ip bid for 27 days measured after 77 days of post infection
[9] = test system: Trypanosoma cruzi; assay: Antitrypanosomal activity against Trypanosoma cruzi trypomastigotes infected in C3H mouse assessed as infection in colon at 20 mg/kg, ip bid for 27 days; assay type: functional, organism-based; design: dose 20 mg/kg; outline: as §3
[10] = test system: Trypanosoma cruzi; assay: Antitrypanosomal activity against Trypanosoma cruzi trypomastigotes infected in C3H mouse assessed as infection in heart at 20 mg/kg, ip bid for 27 days; assay type: functional, organism-based; design: dose 20 mg/kg; outline: as §3
[11] = test system: Mus musculus; assay: Toxicity in Trypanosoma cruzi trypomastigotes infected mouse model at 20 mg/kg, ip bid for 27 days; details: in vivo, 648 h
[12] = test system: Trypanosoma cruzi; assay: Antitrypanosomal activity against Trypanosoma cruzi trypomastigotes infected in C3H mouse assessed as acute chagas disease symptoms at 20 mg/kg, ip bid for 27 days; assay type: functional, organism-based; design: dose 20 mg/kg; outline: as §3
[13] = test system: Trypanosoma cruzi; assay: Antitrypanosomal activity against Trypanosoma cruzi trypomastigotes infected in C3H mouse assessed as infection in skeletal muscle at 20 mg/kg, ip bid for 27 days; assay type: functional, organism-based; design: dose 20 mg/kg; details: Muscle tissue; outline: as §3

Chain of Cruzipain (P25779 whole entry): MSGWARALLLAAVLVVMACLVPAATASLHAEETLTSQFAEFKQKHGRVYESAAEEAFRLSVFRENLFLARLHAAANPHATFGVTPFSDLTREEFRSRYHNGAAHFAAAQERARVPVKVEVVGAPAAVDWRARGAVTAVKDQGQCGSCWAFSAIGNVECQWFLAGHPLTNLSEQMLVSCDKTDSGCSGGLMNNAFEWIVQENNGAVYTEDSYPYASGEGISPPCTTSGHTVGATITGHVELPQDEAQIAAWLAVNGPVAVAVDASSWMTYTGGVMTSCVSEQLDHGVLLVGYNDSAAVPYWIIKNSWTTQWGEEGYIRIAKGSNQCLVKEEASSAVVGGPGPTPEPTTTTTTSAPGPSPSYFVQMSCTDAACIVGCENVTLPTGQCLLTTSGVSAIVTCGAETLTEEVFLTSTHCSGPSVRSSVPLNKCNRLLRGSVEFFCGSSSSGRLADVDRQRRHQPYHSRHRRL
Chain of Cruzipain (Trypanosoma cruzi) (P25779 123-467 limits assumed): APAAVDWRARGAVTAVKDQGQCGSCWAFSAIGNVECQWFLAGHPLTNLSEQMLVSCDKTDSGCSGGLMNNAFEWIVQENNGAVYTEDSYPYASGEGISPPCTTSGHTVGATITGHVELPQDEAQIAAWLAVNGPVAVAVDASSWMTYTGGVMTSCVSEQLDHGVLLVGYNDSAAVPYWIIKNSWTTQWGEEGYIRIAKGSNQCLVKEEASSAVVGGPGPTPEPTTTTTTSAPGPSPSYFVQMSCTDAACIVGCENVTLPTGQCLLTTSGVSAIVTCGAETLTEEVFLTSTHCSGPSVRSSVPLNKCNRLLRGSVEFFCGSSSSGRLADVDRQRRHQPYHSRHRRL

Ratio [1] [M⁻¹ s⁻¹]	IC50 [2] [µM]	Kinact [4] [s⁻¹]	Ki [5] [µM]	SMILES	IC50 [3] [µM]	Activity [6]	Activity [7]	Activity [8]	Activity [9]	Activity [10]	Activity [11]	Activity [12]	Activity [13]
522000	5.8	0.096	0.35	CCC(C(=O)COc1c(F)c(F)cc(F)c1F)n1cc([C@@](C)(NCc2ccc3ncccc3c2)C2CCC2)nn1 (mixture of isomers)	> 10								
12300		0.043	6.76	CC(C(=O)COc1c(F)c(F)cc(F)c1F)n1cc([C@@](C)(NCc2ccc3ncccc3c2)C(C)C)nn1 (some centres undefined)									
487000	5.7	0.048	0.19	CCC(C(=O)COc1c(F)c(F)cc(F)c1F)n1cc([C@](C)(CC(C)C)NCc2ccc3ncccc3c2)nn1 (some centres undefined)	> 10								
	5.1			CCCCC(C(=O)COc1c(F)c(F)cc(F)c1F)n1cc([C@@](C)(NCc2ccc3ncccc3c2)C(C)C)nn1 (some centres undefined)	> 10	Active	Active	Active	Active	Active	Non-toxic	Non-toxic	inactive
680000	4.1	0.047	0.13	CCCCC(C(=O)COc1c(F)c(F)cc(F)c1F)n1cc([C@@](C)(NCc2ccc3ncccc3c2)C2CCC2)nn1 (some centres undefined)	> 10								
657000	3.1	0.036	0.1	CCCCC(C(=O)COc1c(F)c(F)cc(F)c1F)n1cc([C@](C)(CC(C)C)NCc2ccc3ncccc3c2)nn1 (some centres undefined)	> 10								

SMILES	Ratio [1] [M⁻¹ s⁻¹]	IC50 [2] [µM]	Kinact [4] [s⁻¹]	Ki [5] [µM]	IC50 [3] [µM]	Activity [6]	Activity [7]	Activity [8]	Activity [9]	Activity [10]	Activity [11]	Activity [12]	Activity [13]
CCCCC(C(=O)COc1c(F)c(F)cc(F)c1F)n1cc([C@@](C)(NCc2ccc3ncccc3c2)C2CCCC2)nn1 (some centres undefined)		4.2		0.11	10								
CCCCC(C(=O)COc1c(F)c(F)cc(F)c1F)n1cc([C@@](C)(NCc2ccc3ncccc3c2)C2CC2)nn1 (some centres undefined)	179000	4.3	0.089	0.94	> 10								
CCCCC(C(=O)COc1c(F)c(F)cc(F)c1F)n1cc([C@@](C)(NCc2ccc3ncccc3c2)C2CCCCC2)nn1 (some centres undefined)	58000		0.037	1.22									
CCC(C(=O)COc1c(F)c(F)cc(F)c1F)n1cc([C@@](C)(NCc2ccc3ncccc3c2)C(C)C)nn1 (some centres undefined)	124000	8.3	0.066	1.04	> 10								

From ChEMBL document CHEMBL1156871, “Nonpeptidic tetrafluorophenoxymethyl ketone cruzain inhibitors as promising new leads for Chagas disease chemotherapy” (J Med Chem, 2010)
